Results taken from ChEMBL document CHEMBL3875214, “Quercetin-glutamic acid conjugate with a non-hydrolysable linker; a novel scaffold for multidrug resistance reversal agents through inhibition of P-glycoprotein” (Bioorg Med Chem, 2017).
pEC50: −log10 of the molar value. Active and inactive are the calls of the source. The calls are words filed in the database; no cut-off is given here.

Columns and labels:
Homo sapiens [1] = species: Homo sapiens; assay: Inhibition of P-gp in human MES-SA/Dx5 cells assessed as potentiation of actinomycin D-induced cytotoxicity by measuring fold reduction in actinomycin D EC50 at 5 uM after 72 hrs by MTT assay relative to untreated control; assay type: cell-based
Method in brief: (§1)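 MES-SA/Dx5 cells were seeded at 5×10^3 per well in complete RPMI-1640 and left 24 h at 37 °C, 5% CO2. Anticancer drug was added at 0.0001–100 µM final, with or without modulator at 5 µM (1% DMSO), for 72 h. Viability was read by MTT at 570 nm and survival % was blank-corrected against 1% DMSO controls. IC50s came from survival curves. Fold reversal = IC50 untreated / IC50 with modulator. Three independent experiments were run, reported as mean ± SD.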

Homo sapiens [2] = species: Homo sapiens; assay: Inhibition of P-gp in human MES-SA/Dx5 cells assessed as potentiation of paclitaxel-induced cytotoxicity by measuring fold reduction in paclitaxel EC50 at 5 uM after 72 hrs by MTT assay relative to untreated control; assay type: cell-based; method in brief: as §1
[3] = Inhibition of P-gp in human MES-SA/Dx5 cells assessed as potentiation of paclitaxel-induced cytotoxicity by measuring compound concentration required for reduction of paclitaxel IC50 by half after 72 hrs by MTT assay; assay type: cell-based; details: MES-SA/Dx5, 72 h
[4] = Inhibition of P-gp in human MES-SA/Dx5 cells assessed as potentiation of doxorubicin-induced cytotoxicity by measuring compound concentration required for reduction of doxorubicin IC50 by half after 72 hrs by MTT assay; assay type: cell-based; details: MES-SA/Dx5, 72 h
Homo sapiens [5] = species: Homo sapiens; assay: Inhibition of P-gp in human MES-SA/Dx5 cells assessed as potentiation of vinblastine-induced cytotoxicity by measuring fold reduction in vinblastine EC50 at 5 uM after 72 hrs by MTT assay relative to untreated control; assay type: cell-based; method in brief: as §1
[6] = Inhibition of P-gp in human MES-SA/Dx5 cells assessed as potentiation of actinomycin D-induced cytotoxicity by measuring compound concentration required for reduction of actinomycin D IC50 by half after 72 hrs by MTT assay; assay type: cell-based; details: MES-SA/Dx5, 72 h
[7] = Half life in human MES-SA cells up to 100 uM by HPLC analysis; assay type: ADME, cell-based
Method in brief: (§2)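 MES-SA or MES-SA/Dx5 cells were incubated with compound for up to 48 h (0, 24, 48 h). Cell lysates were analysed by HPLC for intact compound and for released quercetin, and half-lives were derived from these measurements.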

[8] = Stability in human MES-SA cells assessed as reduction in quercetin release up to 100 uM by HPLC analysis; assay type: ADME, cell-based; method in brief: as §2
[9] = Inhibition of P-gp in human MES-SA/Dx5 cells assessed as potentiation of vinblastine-induced cytotoxicity by measuring compound concentration required for reduction of vinblastine IC50 by half after 72 hrs by MTT assay; assay type: cell-based; details: MES-SA/Dx5, 72 h
[10] = Stability in P-gp over-expressing human MES-SA/Dx5 cells assessed as reduction in quercetin release up to 100 uM by HPLC analysis; assay type: ADME, cell-based; method in brief: as §2
Homo sapiens [11] = species: Homo sapiens; assay: Inhibition of P-gp in human MES-SA/Dx5 cells assessed as increase in doxorubicin accumulation at 5 uM after 30 mins by flow cytometry relative to control; assay type: cell-based
[12] = Antioxidant activity assessed as DPPH radical scavenging activity; assay type: functional
Homo sapiens [13] = species: Homo sapiens; assay: Inhibition of P-gp in human MES-SA/Dx5 cells assessed as potentiation of doxorubicin-induced cytotoxicity by measuring fold reduction in doxorubicin EC50 at 5 uM after 72 hrs by MTT assay relative to untreated control; assay type: cell-based; method in brief: as §1
Homo sapiens [14] = species: Homo sapiens; assay: Activity at human P-gp expressed in membranes assessed as stimulation of P-gp ATPase activity at 100 uM after 40 mins in presence of MgATP by […] relative to control
Method in brief: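 Human Pgp membrane, 25 µg, incubated at 37 °C with compound at 100 µM, alongside Na3VO4 (100 µM) and 0.1% DMSO solvent controls. Reaction was started with 5 mM MgATP and run 40 min at 37 °C. Leftover ATP was read as luciferase luminescence after 20 min at room temperature. Activity was taken as the luminescence drop relative to the Na3VO4 sample.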

[15] = Half life in P-gp over-expressing human MES-SA/Dx5 cells up to 100 uM by HPLC analysis; assay type: ADME, cell-based; method in brief: as §2

O=C(O)CC[C@H](NC(=O)COc1cc(O)c2c(=O)c(O)c(-c3ccc(O)c(O)c3)oc2c1)C(=O)O
fold change (FC) (Homo sapiens [1]): 48.4 | fold change (FC) (Homo sapiens [2]): 34.6 | pEC50 [3]: 5.68 | pEC50 [4]: 5.66 | fold change (FC) (Homo sapiens [5]): 26 | pEC50 [6]: 5.64 | half-life [7]: 30 h | Stability [8]: Stable | pEC50 [9]: 5.60 | Stability [10]: Stable | fold change (FC) (Homo sapiens [11]): 2.3 | Activity [12]: Active | fold change (FC) (Homo sapiens [13]): 25.6 | fold change (FC) (Homo sapiens [14]): 3.1 | half-life [15]: 30 h

O=c1c(O)c(-c2ccc(O)c(O)c2)oc2cc(O)cc(O)c12
fold change (FC) (Homo sapiens [1]): 3.06 | fold change (FC) (Homo sapiens [2]): 2.48 | fold change (FC) (Homo sapiens [5]): 2.75 | Activity [12]: Active | fold change (FC) (Homo sapiens [13]): 1.94

O=C(O)CC[C@H](NCCOc1cc(O)c2c(=O)c(O)c(-c3ccc(O)c(O)c3)oc2c1)C(=O)O
fold change (FC) (Homo sapiens [1]): 20.5 | fold change (FC) (Homo sapiens [2]): 17.3 | pEC50 [3]: 5.60 | pEC50 [4]: 5.55 | fold change (FC) (Homo sapiens [5]): 16.2 | pEC50 [6]: 5.57 | half-life [7]: 56 h | Stability [8]: Stable | pEC50 [9]: 5.62 | Stability [10]: Stable | fold change (FC) (Homo sapiens [11]): 2.1 | Activity [12]: Active | fold change (FC) (Homo sapiens [13]): 22.3 | fold change (FC) (Homo sapiens [14]): 2.8 | half-life [15]: 56 h
